One molecule from ChEMBL document CHEMBL4680156, “Discovery of novel pyrido-pyrrolidine hybrid compounds as alpha-glucosidase inhibitors and alternative agent for control of type 1 diabetes” (Eur J Med Chem, 2020) can be followed below.

Data set [1] can be described thus: Protein binding in human plasma assessed as unbound fraction at 10 uM after 6 hrs by LC-MS/MS analysis. Format: ADME, cell-free. The procedure, abridged:
(§1)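 Equilibrium dialysis: plasma with compound at 10 μM final on one side, 100 mM sodium phosphate pH 7.4 on the other. Equilibrated at 37 ± 1 °C for 6 h with shaking at 500 rpm. Both sides were sampled, proteins precipitated with organic solvent, and supernatants analysed by LC-MS/MS.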

A further data set deals with Rattus norvegicus. In words: Antidiabetic activity against STZ-induced type 1 diabetic Sprague-Dawley rat model assessed as decrease in fasting blood glucose level at 60 mg/kg, po administered once daily for 28 days. The data set is classed as functional, organism-based. The conditions noted are these: time 28.0 day. The method in brief: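 Male Sprague-Dawley rats (250–320 g, 8–10 weeks) were given STZ 70 mg/kg ip once in 0.1 mmol/L citrate buffer, pH 4.5. Rats with random glucose >125 mg/dl at 4 days were counted diabetic. Dosing was 60 mg/kg in 0.5% saline by gavage once daily for 4 weeks, n=6 per group. After a 6 h fast, tail blood glucose was read by glucometer. Data are mean ± SD; 2-way ANOVA.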

A short description of data set [2]: Clearance in mouse. The note with it: in vivo. The data set is classed as ADME, organism-based.
Data set [3] in a line: Protein binding in mouse plasma assessed as unbound fraction at 10 uM after 6 hrs by LC-MS/MS analysis. The data set is classed as ADME, cell-free. The method in brief:
as §1

Data set [4] can be described thus: Clearance in human. The data set is classed as ADME. The procedure, abridged: (§2)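 Liver microsomes (1.0 mg protein/mL) were incubated with compound at 1 μM; reactions were started with 1 mM NADPH. No-NADPH incubations (0 and 60 min) served as stability controls. Reactions were stopped at 0, 5, 15, 30 and 60 min with ice-cold acetonitrile containing internal standard, then centrifuged. Parent loss was tracked by LC-MS/MS.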

In data set [5] the test system is Saccharomyces cerevisiae. As to the kind of experiment: Binding affinity to Saccharomyces cerevisiae alpha-glucosidase assessed as protein with beta-sheet structure at 0.32 ug/ml by CD spectroscopic method (reference value: 68%). The conditions noted are these: dose 0.32 µg/ml. The procedure, abridged: (§3)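 Compound was added at different concentrations to yeast α-glucosidase (30 U/ml). CD spectra were taken with 3 accumulations (negative bands at 209 and 222 nm). α-Helix and β-sheet content were estimated with secondary-structure estimation software.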

Data set [6] in a line: Competitive inhibition of Saccharomyces cerevisiae alpha-glucosidase using PNPG as substrate incubated for 10 mins by Lineweaver-Burk plot analysis. The procedure, abridged:
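Yeast α-glucosidase kinetics used pNPG at 1, 2, 3, 4 and 5 mM without inhibitor or with inhibitor at 2 and 10 μM, at 37 °C. Absorbance read at 420 nm. Mode of inhibition came from Km/Vmax changes on Lineweaver–Burk double-reciprocal plots; Ki derived […].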

The nature of data set [7]: Toxicity in STZ-treated diabetic Sprague-Dawley rat model assessed as decrease in body weight at 60 mg/kg, po administered once daily for 28 days. The conditions noted are these: in vivo, 672 h, time 28 day. Format: organism-based. The procedure, abridged: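 Male Sprague-Dawley rats (250–320 g, 8–10 weeks) were made diabetic with a single STZ dose (70 mg/kg ip in 0.1 mmol/L citrate buffer, pH 4.5). Random glucose above 125 mg/dl defined diabetes. Dosing was 60 mg/kg in 0.5% saline by gastric gavage once daily for 4 weeks, n=6 per group, with vehicle controls. Body weight was recorded before and after treatment; mean ± SD, 2-way ANOVA.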

The nature of data set [8]: Half life in mouse liver microsomes at 1 uM up to 60 mins in presence of NADPH by LC-MS/MS analysis. The data set is classed as ADME, Microsome. The method in brief:
as §2
For orientation: Liver microsomes are vesicles of endoplasmic reticulum, rich in cytochrome P450 enzymes.

Data set [9] concerns Saccharomyces cerevisiae. As to the kind of experiment: Potency index, ratio of acarbose IC50 to test compound IC50 for inhibition of Saccharomyces cerevisiae alpha-glucosidase using PNPG as substrate incubated for 10 mins by spectrophotometric method.
The target in another data set is Cytochrome P450 (Homo sapiens, UniProt P04798+P05177+P05181+P08684+P10632+P10635+P11509+P11712+P13584+P20813+P20815+P20853+P24462+P24903+P33260+P33261+P51589+P78329+P98187+Q02928+Q08477+Q16678+Q16696+Q5TCH4+Q6VVX0+Q7Z449+Q8TAV3+Q96SQ9+Q9HB55). In words: Stability in human liver microsomes assessed as CYP450-mediated drug degradation by measuring proportion of compound metabolised at 1 uM up to 60 mins in presence of NADPH by LC-MS/MS analysis. Format: ADME. The note with it: read-out: Drug degradation. The procedure, abridged: as §2

The nature of data set [10]: Inhibition of Saccharomyces cerevisiae alpha-glucosidase using PNPG as substrate incubated for 10 mins by spectrophotometric method.
Data set [11] can be described thus: Intrinsic clearance in mouse liver microsomes at 1 uM up to 60 mins in presence of NADPH by LC-MS/MS analysis. The data set is classed as ADME, Microsome. The conditions noted are these: 1 h. The method in brief:
as §2

Another data set addresses T1, Alpha-mannosidase (Canavalia ensiformis, UniProt C0HJB3).
T1 sequence (C0HJB3 whole entry): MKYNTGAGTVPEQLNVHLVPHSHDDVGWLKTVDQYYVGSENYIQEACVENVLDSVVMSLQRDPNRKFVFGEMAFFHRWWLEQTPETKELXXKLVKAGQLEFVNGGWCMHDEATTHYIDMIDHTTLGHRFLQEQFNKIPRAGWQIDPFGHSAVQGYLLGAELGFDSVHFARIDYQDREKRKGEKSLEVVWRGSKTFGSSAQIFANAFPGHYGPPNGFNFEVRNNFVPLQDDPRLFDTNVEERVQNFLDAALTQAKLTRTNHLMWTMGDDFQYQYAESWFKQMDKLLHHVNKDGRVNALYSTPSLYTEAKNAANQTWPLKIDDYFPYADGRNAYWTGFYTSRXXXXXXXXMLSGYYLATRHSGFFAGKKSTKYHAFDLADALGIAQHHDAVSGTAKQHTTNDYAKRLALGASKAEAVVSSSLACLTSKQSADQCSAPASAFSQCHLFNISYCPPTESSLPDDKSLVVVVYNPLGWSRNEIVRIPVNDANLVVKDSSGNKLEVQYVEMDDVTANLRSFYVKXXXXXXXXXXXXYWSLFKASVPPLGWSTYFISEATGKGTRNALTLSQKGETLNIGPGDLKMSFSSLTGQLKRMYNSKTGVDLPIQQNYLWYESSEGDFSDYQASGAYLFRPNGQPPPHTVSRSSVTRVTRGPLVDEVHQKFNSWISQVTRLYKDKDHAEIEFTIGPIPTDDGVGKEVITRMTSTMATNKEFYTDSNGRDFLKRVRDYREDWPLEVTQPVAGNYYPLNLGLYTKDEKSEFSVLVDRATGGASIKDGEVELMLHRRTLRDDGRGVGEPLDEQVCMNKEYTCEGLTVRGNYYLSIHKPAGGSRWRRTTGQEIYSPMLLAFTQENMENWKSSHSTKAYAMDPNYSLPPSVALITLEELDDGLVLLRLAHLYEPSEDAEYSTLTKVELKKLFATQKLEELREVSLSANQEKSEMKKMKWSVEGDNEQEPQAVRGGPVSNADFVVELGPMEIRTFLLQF
As to the kind of experiment: Inhibition of jack bean alpha-mannosidase using […] as substrate incubated for 10 mins by spectrophotometric method.

A short description of data set [12]: Half life in human liver microsomes at 1 uM up to 60 mins in presence of NADPH by LC-MS/MS analysis. The data set is classed as ADME, Microsome. The method in brief: as §2
Data set [13] deals with Saccharomyces cerevisiae. As to the kind of experiment: Binding affinity to Saccharomyces cerevisiae alpha-glucosidase assessed as protein with beta-sheet structure at 0.64 ug/ml by CD spectroscopic method (reference value: 68%). The conditions noted are these: dose 0.64 µg/ml. The method in brief: as §3

Calls of active or inactive are those of the source.

Turning to `CCOC(=O)c1ccc(-n2c(/C=C3\OC(=O)c4c3cc(C)[nH]c4=O)ccc2CO)cc1`, the fraction unbound at 6 h, 10 µM in data set [1] amounted to 0.107; in data set [3], 0.0899. In addition, the outcome in the data set with Rattus norvegicus was Active. Further, the clearance worked out at 60.3 mL/min/kg in data set [2] and 15.1 mL/min/kg in [4]. The Activity in the data set with Saccharomyces cerevisiae [5] was 63%; in data set [7], “Non-Toxic”; in the data set on Saccharomyces cerevisiae [13], 58.9%. Further, in data set [6], the Ki stood at 29.9 µM. For the same molecule, the half-life at 1 µM is 9 min in [8] and 13 min in data set [12]. The Ratio IC50 in the data set on Saccharomyces cerevisiae [9] was 4. Besides, at Cytochrome P450, the metabolised at 1 h, 1 µM is 96.3%. Besides, the IC50 was determined as 0.56 µM in [10] and 41.2 µM at Alpha-mannosidase. In addition, the CLint in data set [11] came out at 74.1 µL/min/mg.

As a reminder, the fraction unbound is free concentration divided by total concentration. As a reminder, the clearance is the rate of elimination divided by the concentration. Lower therefore signals a low capacity for elimination. A word on the Ki: it is a dissociation constant, usually derived from enzyme kinetics or from competition with a known ligand. Read a low Ki as higher affinity. Usually half-life stands for the time needed for the level to fall by half in the phase considered. A word on the IC50: it is the point on the concentration scale where inhibition reaches its midpoint. Read a high IC50 as weaker potency in that assay.
